This data set relates to MS2 coat protein. Nature of the data set: apparent Kd, MS2 coat protein; higher = weaker binding; RNA-MaP array; FMN 200 µM where present. In short, it runs like this: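 The apparent Kd is the median of filtered binding-curve fits, one per cluster, to green signal normalised to red-channel RNA signal and control-cluster median Fmax. The clusters were on Illumina sequencing chips, and stalled E. coli RNA polymerase had transcribed the designs on them. Titration used SNAP-549-labelled MS2 coat protein from 0.7 or 1.5 nM, doubling to 3 µM, without and then with constant ligand, in 100 mM Tris-HCl pH 7.5, 80 mM KCl, 4 mM MgCl2, BSA, DTT, yeast tRNA and Tween-20.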

[1] abbreviates: designed as: ON switch for flavin mononucleotide, no ligand.
[2] abbreviates: ligand present: flavin mononucleotide, designed as: ON switch for flavin mononucleotide.
The mark [3] stands for this setting: designed as: OFF switch for flavin mononucleotide, no ligand.
Setting [4] is: ligand present: flavin mononucleotide, designed as: OFF switch for flavin mononucleotide.

The apparent Kd is the concentration giving half-maximal binding under the conditions of the assay.

For the sequence “GAACGAUUGCCUACAUGAGGAUCACCCAUGUGGCUGACAAGCAGAAGGGCGGGUUUCAUUCUCCCGUAGGAUAUGCGCGUUCCA”, the “apparent Kd” value came out at 6.89 nM under setting [1] and 5.14 nM under setting [2].

For “GGUGCGUAUGUGAGGAUAUGCUGGUCCUUGGGUCGGCAGAAGGCACAUGAGGAUCACCCAUGUGGUGUCGUUCC”, the “apparent Kd” value runs as follows: under setting [3], 86.2 nM; under setting [4], 86.5 nM.

In the case of “UGCCUGAGUCGAGGAUAUUAUGGAUCCUCUAAUACAUGAGGAUCACCCAUGUAAUUAAUUAUACAUGAGAAGGUGACUCAGGCU”, the “apparent Kd” value reads like this: under setting [1], 529 nM; under setting [2], 488 nM.

Turning to “AGUUAAUAUCGAGGAUAUAAGUCUAAGACAUGAGGAUCACCCAUGUGUGUCUUAGAAGGCGAUAUUAACAGCAUGUUACAUGCA”, the “apparent Kd” value by setting is: under setting [1], 48.3 nM; under setting [2], 8.07 nM.

As for “GGUUGACGACAAUUACAUGAGGAUCACCCAUGUUUUGGGAUGCAGGAUAUGUGGUAUAUUAAUUAACAGAAGGGCAAUAAUUUU”, the “apparent Kd” value was 37.3 nM under setting [1] and 39.3 nM under setting [2].

Regarding “GCUAAUAUUUUGUUAAAUGUAUUUUGAGAAGGCAUACACAUGAGGAUCACCCAUGUAAUUUGUAAUGAGGAUAUCAUGAUGUGC”, the “apparent Kd” value by setting is: under setting [1], 115 nM; under setting [2], 31.5 nM.

On to “UUAUGGUUCAAGAAGGAUGUAUUUGACUUGUACAUAGGAUAUUGUUAUAUUGUUAAUUAUUGUAACAUGAGGAUCACCCAUGUA”, for which the “apparent Kd” value reads like this: under setting [1], 7.84 nM; under setting [2], 7.77 nM.

Regarding “AAUUCACAUGAGGAUCACCCAUGUCAGGAUAUGCUGACGCGGGUUUCGGUGCGUGUUGGCAGAAGGGACAGCUA”, the “apparent Kd” value under setting [3] stood at 193 nM and the “apparent Kd” value under setting [4] was found to be 204 nM.

Turning to “ACCAGUGACACAGGAUAUCCGUGCAUGUAGCACGGAGAAGGGUGUUCCAAUCAACUCACAUGAGGAUCACCCAUGUGCUACUUG”, the “apparent Kd” value came out at 176 nM under setting [1] and 59.8 nM under setting [2].

As for “AGUCUGCGAGGAUAUACAUGAGGAUCACCCAUGUGCGAAGAACUAGUGAGGUCGAUUGGUAGAAGGCGCGGACA”, the “apparent Kd” value under setting [3] came to 297 nM and the “apparent Kd” value under setting [4] turned out to be 30.3 nM.

With “UGUAUUAAUGGAGGAUAUCGAUAUCAAACAUGAGGAUCACCCAUGUUGAGGAUCACCCAUGUCCAUGAGAAGGCCGGCGUACUU”, the “apparent Kd” value by setting is: under setting [1], 34.4 nM; under setting [2], 32.8 nM.

Consider “GAUUAUAAGUAAGGAUAUGUAUAUGAAACAUCUACAGAAGGUACAUGAGGAUCACCCAUGUUCUUGCAGCGUGACUCUGUGAUC”, for which the “apparent Kd” value by setting is: under setting [3], 63.6 nM; under setting [4], 130 nM.

For “GUCCCAGCUGAGGAUAUUAUCUGGCUCGACCGAUAAGAAGGCAGUACAUGAGGAUCACCCAUGUGGUUCGUUCG”, the “apparent Kd” value is 31.5 nM under setting [3] and 70.7 nM under setting [4].

In the case of “CGAUAUACGACGGACGGAAACGUACAUGAGGAUCACCCAUGUAGAAGGCGAUCCGCAACGCGGAUUGAGGAUAUAUAGUAUACA”, the “apparent Kd” value under setting [3] worked out at 20.7 nM and the “apparent Kd” value under setting [4] was 14.6 nM.

In the case of “GUGGUCAGACAUGAGGAUCACCCAUGUGGAAUAAAUAACAGACAGGAUAUGUAAUAUAGGAUAUAACAGAAGGGUCGAUUGGUG”, the “apparent Kd” value is, setting by setting: under setting [1], 89 nM; under setting [2], 77.9 nM.

As to “CCUAAGGACACAGGAUAUAGCGUGGUGGGUGGGCUCCAACGACGAGCGGCGCUAGAAGGGUGACCACAUGAGGAUCACCCAUGU”, the “apparent Kd” value under setting [1] turned out to be 668 nM and the “apparent Kd” value under setting [2] was 205 nM.

Regarding “CGAGUUUUUGAGAAGGCAUAUUAUAUUAUACCACAUGUUUACAUGAGGAUCACCCAUGUUUCCUAUGAGGAUAUCAGAAUAUCG”, the “apparent Kd” value is, setting by setting: under setting [3], 11.8 nM; under setting [4], 10 nM.

For “GUGCACAUUCGAGGAUAUCGGAGAGAGAUCCUUCGAGAAGGCGAUUCAUGAUGUAUUAUCCUGGACAUGAGGAUCACCCAUGUG”, the “apparent Kd” value by setting is: under setting [1], 579 nM; under setting [2], 288 nM.

Regarding “AAUAACAGAGGAUAUACUAUUUUAUGUGUUUAUUGUUUUGAACAUGAGGAUCACCCAUGUAGAAGGCUGAGUAA”, the “apparent Kd” value reads like this: under setting [3], 30.2 nM; under setting [4], 38 nM.

With “AAAGGUGAUUCAGGAUAUGUGUAGGAGGGCGGCGCAGAAGGGAAUCUAGCCCGACGUCAUACAUGAGGAUCACCCAUGUAUGCC”, the “apparent Kd” value by setting is: under setting [1], 28.7 nM; under setting [2], 18.5 nM.

In the case of “GUAUCACGAGGAUAUACAUGAGGAUCACCCAUGUAGAAGCCAUGUGGUGCUCAAGUAUGUAGAAGGCGUGCUCC”, under setting [4], the “apparent Kd” value was 33.3 nM.

As to “UUCCUCAAGUAAGGAUAUACCACGGUAUGCUGAGUAGAAGGUACAUGAGGAUCACCCAUGUGCAUCCCACGAUUGCAUUGGUCA”, the “apparent Kd” value by setting is: under setting [3], 30.4 nM; under setting [4], 145 nM.

In the case of “GGUACUCAAAGAGUACCAAUACGAACAUGAGGAUCACCCAUGUAGGAUAUGCUACUCAAAGAGUAGCAGAAGGAUAUGAUCCAU”, the “apparent Kd” value reads like this: under setting [3], 77.2 nM; under setting [4], 105 nM.

For “CGAUAGGACAGAGGAUAUACACAUGAGGAUCACCCAUGUAAUUACAACUCAUGAGGAUCACCCAUGUAGAAGGCUGUCCUAUCG”, the “apparent Kd” value came out at 397 nM under setting [3] and 430 nM under setting [4].

For the sequence “AUCCGGGCUAACAUGAGGAUCACCCAUGUGUUAUACUUAAUAUAGGAUAUGUUUAUACUUUUUGGGCAGAAGGAUGGCCCGGAU”, the “apparent Kd” value turned out to be 83.1 nM under setting [1] and 68.8 nM under setting [2].

With “UGCAUGUAAGGAUAUGCAACCUGCGCUCAUUAGCAGGUCAAGCAGAAGGUACAUGAGGAUCACCCAUGUGUCCG”, the “apparent Kd” value worked out at 31.2 nM under setting [3] and 156 nM under setting [4].

For “AUACAUGAGGAUCACCCAUGUAAUUAAUUAACUAGUAAGAUCUAGGAUAUCAGCUCGAUUAGAGCUGAGAAGGAGAUCACAUGU”, the “apparent Kd” value turned out to be 34.7 nM under setting [1] and 16.9 nM under setting [2].

Take “AACAAGUGAGGAUAUGAAAAUACAACAAACAAACAUCUACAUCAGAAGGCACAUGAGGAUCACCCAUGUUAAUC”: the “apparent Kd” value under setting [3] was found to be 20.9 nM and the “apparent Kd” value under setting [4] came to 23.2 nM.

“UGCAGGUGAGGAUAUGCGGGCGAUUAAACAUAUAAAUGCAAGCAGAAGGCACAUGAGGAUCACCCAUGUAGUCC”: the “apparent Kd” value under setting [3] worked out at 26 nM and the “apparent Kd” value under setting [4] worked out at 36.1 nM.

Consider “CUUAGACAUGAGGAUCACCCAUGUGAGGAUAUGAUGCAGCAGUGGUCUACGCUGUGCAUCAGAAGGCACAUGUG”, for which the “apparent Kd” value stood at 80.7 nM under setting [3] and 14.2 nM under setting [4].

Turning to “AGAAUGAUGUCAGGAUAUGACGCUGAGAGCACGUCAGAAGGGACAUGAGGAUCACCCAUGUCGGGCUAAUGAAGCUAUGGCACU”, the “apparent Kd” value was 8.86 nM under setting [3] and 11.7 nM under setting [4].

Take “GGGUACAUCGGAGGAUAUCAUGUAAAUACAUGAGGAUCACCCAUGUCGAUGGAGACAUCGGAGAUCGAGAAGGCCGAUGUACCG”: the “apparent Kd” value amounted to 168 nM under setting [1] and 294 nM under setting [2].

Consider “CAGUCUACAGGAUAUACAUGAGGAUCACCCAUGUAAAUUCACUUUCGGUAGUCUACAUGUAGAAGGGUAGACUG”, for which the “apparent Kd” value by setting is: under setting [3], 125 nM; under setting [4], 38.8 nM.

For “AUUGUGUUAGGAUAUGCUUAUGGUGGAUAGUCCAGUAUGAUGUAGAAGGGACAUGAGGAUCACCCAUGUGCUGA”, the “apparent Kd” value came to 46.9 nM under setting [3] and 48.5 nM under setting [4].

“AGCUGCAAUCAGAAGGAGUAGGGUACAUGAGGAUCACCCAUGUCCGAUGCUAGGAUAUGAAAGCAGACCCGUGGUACCAAUCCC”: the “apparent Kd” value is 33.5 nM under setting [1] and 7.39 nM under setting [2].

“CCAUUCAGAGGAUAUGCGCAUAGAUAAGACUUUUUUUCUUAACAUGAGGAUCACCCAUGUAGAAGGCUGUACCC”: the “apparent Kd” value turned out to be 21.6 nM under setting [3] and 19.4 nM under setting [4].

In the case of “GUCAGCCCGUGAGGAUAUACAACACUGCUUCGGCAGUGUAUUAAGAUCACAUGAGGAUCACCCAUGUAGAAGGCACGAGCUGAU”, the “apparent Kd” value runs as follows: under setting [3], 13.1 nM; under setting [4], 266 nM.

On to “AUUGUGUUAGGAUAUGCUUAUGCUGGGUAGUCCAGUAUGGAGUAGAAGGGACAUGAGGAUCACCCAUGUGCUCA”, for which the “apparent Kd” value under setting [3] turned out to be 20.9 nM and the “apparent Kd” value under setting [4] was determined as 21.2 nM.

For “UUUGCAUUCCGAGGAUAUUCAUAUAAUGACUUCACAUGAGGAUCACCCAUGUGGCGAUAGCCUAGGGAGAAGGCGGUUUGCUUU”, the “apparent Kd” value by setting is: under setting [1], 25.6 nM; under setting [2], 20.6 nM.

Take “GUCUUAUUACAGAAGGUGUUUUACAUGAGGAUCACCCAUGUUUUAAUGUUUAAAUUUGAUAUUUACAAGGAUAUGUACUAAUCU”: the “apparent Kd” value under setting [1] is 27.7 nM and the “apparent Kd” value under setting [2] was 19.4 nM.

Turning to “AGUGUGUGGCAGGAUAUGCUAUUAAUUGGUGAAGCAGAAGGGUCUACAUGAGGAUCACCCAUGUAAGCGGUUGA”, the “apparent Kd” value by setting is: under setting [3], 39.7 nM; under setting [4], 190 nM.

In the case of “UCGAACUUUCGUGUAAUUCGCACAUGAGGAUCACCCAUGUACGAGGAUAUGUACCUAAACGGCUAACAGAAGGCGUACUGGGCA”, the “apparent Kd” value runs as follows: under setting [3], 170 nM; under setting [4], 106 nM.

Regarding “UGGACUGGGCAGAAGGGACAUGAGGAUCACCCAUGUCUUGGGCUACUUCAGUCAGGAUAUGCCCAUUGAAUAUCCGAGCAUCAA”, the “apparent Kd” value came to 13.7 nM under setting [3] and 77.4 nM under setting [4].

Regarding “GGAUGACAAAGUCAUCCAAUACGAACAUGAGGAUCACCCAUGUAGGAUAUGCAACACAAAGUGUUGCAGAAGGACAUGUGUCUU”, the “apparent Kd” value under setting [3] was 30.4 nM and the “apparent Kd” value under setting [4] was 136 nM.

As to “UGACCCUGGAUGAGUGUUUAGACAUGAGGAUCACCCAUGUCUGAGGAUAUGCGGCAUCAAUAACAGCAGAAGGCAGACUUGGGU”, the “apparent Kd” value was 133 nM under setting [3] and 41.2 nM under setting [4].

On to “UCGAGGUCAGGAUAUACAUGAGGAUCACCCAUGUGGAAGUAAGGUAGGAGAAGAGUAGGUAGAAGGGACGAGAG”, for which the “apparent Kd” value amounted to 42.6 nM under setting [3] and 35.7 nM under setting [4].

Take “GGUGCCAUGUAGAAGGCAGACCUGAUUCAGAUCUGAGGAUAUACAUGAGGAUCACCCAUGUAAAGGCACCGCACGAGAGUGCAA”: the “apparent Kd” value reads like this: under setting [3], 6.05 nM; under setting [4], 8.57 nM.

Regarding “GCGCGGAACCUAGGAUAUCCGGCAUGGACGGGUGGUAGGUCUCCCACAUGAGGAUCACCCAUGUAGGAGAAGGAGGAUCACGGG”, the “apparent Kd” value reads like this: under setting [3], 6.17 nM; under setting [4], 6.83 nM.

(Values after the EternaBench riboswitch data.)
